Laboratory results from ChEMBL document CHEMBL1127562, “N-substituted spirosuccinimide, spiropyridazine, spiroazetidine, and acetic acid aldose reductase inhibitors derived from isoquinoline-1,3-diones. 2” (J Med Chem, 1994).
One block for each molecule: values may come before it. The source made the active and inactive calls. The calls are words filed in the database; no cut-off is given here.

Experiments:
[1] = target: Aldo-keto reductase family 1 member B1 (Bos taurus) (UniProt P16116); assay: Inhibition of aldose reductase activity in partially purified bovine lens preparation at 10e-5 M
Method in brief: (§1)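 Partially purified bovine lens aldose reductase. Reduction of DL-glyceraldehyde substrate followed spectrophotometrically. Activity expressed as average inhibition at the tested concentrations, 1×10^-5, 1×10^-6, 1×10^-7 and 4×10^-6 M as printed; IC50 in M where given.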

[2] = test system: Rattus norvegicus; assay: Tested for in vivo inhibition of galactitol accumulation in the sciatic nerve of galactose-fed rats at the dose of 26.2 (mg/kg/day); NS=Not significant; assay type: functional, organism-based
Method in brief: (§2)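 Rats were given a 20% galactose diet for 4 days, with the test compound administered in the diet. Sciatic nerve galactitol accumulation was measured, and activity is given as % inhibition at the stated daily dose (mg/kg/day). Values are mean ± SEM, n = 6 animals; p < 0.01 unless indicated. NS means no significant inhibition of polyol accumulation.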

[3] = test system: Rattus norvegicus; assay: Tested for in vivo inhibition of galactitol accumulation in the sciatic nerve of galactose-fed rats at the dose of 47.9 (mg/kg/day); assay type: functional; method in brief: as §2
[4] = test system: Rattus norvegicus; assay: Tested for in vivo inhibition of galactitol accumulation in the lens of galactose-fed rats at the dose of 47.9 (mg/kg/day); assay type: functional, Lens of camera-type eye
[5] = test system: Rattus norvegicus; assay: Tested for in vivo inhibition of galactitol accumulation in the lens of galactose-fed rats at the dose of 10.8 (mg/kg/day); assay type: functional, Lens of camera-type eye
[6] = test system: Rattus norvegicus; assay: Tested for in vivo inhibition of galactitol accumulation in the sciatic nerve of galactose-fed rats at the dose of 10.8 (mg/kg/day); assay type: functional; method in brief: as §2
[7] = test system: Rattus norvegicus; assay: Tested for in vivo inhibition of galactitol accumulation in the lens of galactose-fed rats at the dose of 0.9 (mg/kg/day); NS=Not significant; assay type: functional, organism-based; conditions: Lens of camera-type eye
[8] = test system: Rattus norvegicus; assay: Tested for in vivo inhibition of galactitol accumulation in the sciatic nerve of galactose-fed rats at the dose of 24.5 (mg/kg/day); assay type: functional; method in brief: as §2
[9] = test system: Rattus norvegicus; assay: Tested for in vivo inhibition of galactitol accumulation in the lens of galactose-fed rats at the dose of 24.5 (mg/kg/day); NS=Not significant; assay type: functional, organism-based; conditions: Lens of camera-type eye
[10] = test system: Rattus norvegicus; assay: Tested for in vivo inhibition of galactitol accumulation in the sciatic nerve of galactose-fed rats at the dose of 22 (mg/kg/day); NS=Not significant; assay type: functional, organism-based; method in brief: as §2
[11] = test system: Rattus norvegicus; assay: Tested for in vivo inhibition of galactitol accumulation in the lens of galactose-fed rats at the dose of 22 (mg/kg/day); NS=Not significant; assay type: functional, organism-based; conditions: Lens of camera-type eye
[12] = test system: Rattus norvegicus; assay: Tested for in vivo inhibition of galactitol accumulation in the sciatic nerve of galactose-fed rats at the dose of 10.0 (mg/kg/day); NS=Not significant; assay type: functional, organism-based; method in brief: as §2
[13] = test system: Rattus norvegicus; assay: Tested for in vivo inhibition of galactitol accumulation in the lens of galactose-fed rats at the dose of 24.8 (mg/kg/day); NS=Not significant; assay type: functional, organism-based; conditions: Lens of camera-type eye
[14] = test system: Rattus norvegicus; assay: Tested for in vivo inhibition of galactitol accumulation in the sciatic nerve of galactose-fed rats at the dose of 24.8 (mg/kg/day); NS=Not significant; assay type: functional, organism-based; method in brief: as §2
[15] = target: Aldo-keto reductase family 1 member B1 (Bos taurus) (UniProt P16116); assay: Compound was tested in vitro for inhibition of aldose reductase activity in partially purified bovine lens preparation at 10e-5 M; Not significant; NS=Not significant; method in brief: as §1
[16] = test system: Rattus norvegicus; assay: Tested for in vivo inhibition of galactitol accumulation in the sciatic nerve of galactose-fed rats at the dose of 47 (mg/kg/day); NS=Not significant; assay type: functional, organism-based; method in brief: as §2
[17] = test system: Rattus norvegicus; assay: Tested for in vivo inhibition of galactitol accumulation in the sciatic nerve of galactose-fed rats at the dose of 85 (mg/kg/day); assay type: functional
Method in brief: (§3)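 Rats fed a 20% galactose diet for 4 days, with test compound given in the diet at the stated daily dose (mg/kg/day). Read-out is inhibition of galactitol (polyol) accumulation in sciatic nerve. Values are % inhibition, mean ± SEM of six animals; p < 0.01 unless marked (some p < 0.05). NS = no significant inhibition of polyol accumulation. Tolrestat was the reference standard.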

[18] = test system: Rattus norvegicus; assay: Tested for in vivo inhibition of galactitol accumulation in the lens of galactose-fed rats at the dose of 85 (mg/kg/day); assay type: functional, Lens of camera-type eye
Method in brief: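 Galactosemic rats were fed 20% galactose for 4 days, with the compound mixed into the diet. […] galactitol accumulation was measured, and activity is given as % inhibition at the stated daily dose (mg/kg/day). Values are mean ± SEM of six animals; p < 0.01 unless indicated. NS means no significant inhibition of polyol accumulation.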

[19] = test system: Rattus norvegicus; assay: Tested for in vivo inhibition of galactitol accumulation in the lens of galactose-fed rats at the dose of 26.8 (mg/kg/day); NS=Not significant; assay type: functional, organism-based; conditions: Lens of camera-type eye
[20] = test system: Rattus norvegicus; assay: Tested for in vivo inhibition of galactitol accumulation in the sciatic nerve of galactose-fed rats at the dose of 26.8 (mg/kg/day); assay type: functional; method in brief: as §2
[21] = test system: Rattus norvegicus; assay: Tested for in vivo inhibition of galactitol accumulation in the sciatic nerve of galactose-fed rats at the dose of 24.1 (mg/kg/day); NS=Not significant; assay type: functional, organism-based; method in brief: as §2
[22] = test system: Rattus norvegicus; assay: Tested for in vivo inhibition of galactitol accumulation in the lens of galactose-fed rats at the dose of 24.1 (mg/kg/day); NS=Not significant; assay type: functional, organism-based; conditions: Lens of camera-type eye
[23] = target: Aldo-keto reductase family 1 member B1 (Bos taurus) (UniProt P16116); assay: Inhibition of aldose reductase activity in partially purified bovine lens preparation at 4*10 e-8 M
[24] = test system: Rattus norvegicus; assay: Tested for in vivo inhibition of galactitol accumulation in the lens of galactose-fed rats at the dose of 102.8 (mg/kg/day); NS=Not significant; assay type: functional, organism-based; conditions: Lens of camera-type eye
[25] = test system: Rattus norvegicus; assay: Tested for in vivo inhibition of galactitol accumulation in the sciatic nerve of galactose-fed rats at the dose of 102.8 (mg/kg/day); NS=Not significant; assay type: functional, organism-based; method in brief: as §2
[26] = test system: Rattus norvegicus; assay: Tested for in vivo inhibition of galactitol accumulation in the sciatic nerve of galactose-fed rats at the dose of 48 (mg/kg/day); assay type: functional; method in brief: as §3
[27] = test system: Rattus norvegicus; assay: Tested for in vivo inhibition of galactitol accumulation in the lens of galactose-fed rats at the dose of 48 (mg/kg/day); NS=Not significant; assay type: functional, organism-based; conditions: Lens of camera-type eye

inhibition [1]: 51%
Compound: COC(=O)NC(=O)CC1C(=O)N(C)C(=O)c2ccc(C(F)(F)F)cc21 (stereo not given)
Inhibition [3]: 52%
Inhibition [4]: 26%

inhibition [1]: inactive
Compound: CC(C)=NN1C(=O)CC2(C(=O)N(Cc3ccc(Br)cc3F)C(=O)c3ccccc32)C1=O (stereo not given)
Inhibition [5]: 30%
Inhibition [6]: 82%
inhibition [7]: inactive

inhibition [1]: inactive
Compound: O=C1CC2(C(=O)N1CC(F)(F)F)C(=O)N(Cc1ccc(Br)cc1F)C(=O)c1ccccc12 (stereo not given)
inhibition [12]: inactive

inhibition [1]: inactive
Compound: CCNC(=O)CC1C(=O)N(Cc2ccc(Br)cc2F)C(=O)c2ccccc21 (stereo not given)
inhibition [13]: inactive
inhibition [14]: inactive

inhibition [1]: 84%
Compound: COC(=O)NC(=O)CC1C(=O)N(Cc2ccc(Br)cc2F)C(=O)c2ccccc21 (stereo not given)
Inhibition [26]: 96%
inhibition [27]: inactive

The next lines start with the molecule.

Compound: O=C(O)CN1C(=O)CC2(C1=O)C(=O)N(Cc1ccc(Br)cc1F)C(=O)c1ccc(F)cc12 (stereo not given)
inhibition [1]: 60%
inhibition [2]: inactive

Compound: CCOC(=O)NC(=O)CC1C(=O)N(C)C(=O)c2ccc(Cl)cc21 (stereo not given)
inhibition [1]: inactive
Inhibition [8]: 21%
inhibition [9]: inactive

Compound: COc1c(CC(=O)O)c2ccccc2c(=O)n1Cc1ccc(Br)cc1F
inhibition [10]: inactive
inhibition [11]: inactive

Compound: CN1C(=O)CC2(C(=O)N(Cc3ccc(Br)cc3F)C(=O)c3ccc(F)cc32)C(=O)N1C (stereo not given)
inhibition [15]: inactive
inhibition [16]: inactive

Compound: COC(=O)NC(=O)CC1C(=O)N(C)C(=O)c2ccccc21 (stereo not given)
inhibition [1]: 61%
Inhibition [17]: 59%
Inhibition [18]: 37%
inhibition [19]: inactive
Inhibition [20]: 21%

Compound: CONC(=O)CC1C(=O)N(Cc2ccc(Br)cc2F)C(=O)c2ccccc21 (stereo not given)
inhibition [1]: 45%
inhibition [21]: inactive
inhibition [22]: inactive

Compound: O=C(O)CC1C(=O)N(Cc2ccc(Br)cc2F)C(=O)c2ccccc21 (stereo not given)
inhibition [23]: 50%
inhibition [24]: inactive
inhibition [25]: inactive
